5HT1a antag – human 5-HT1a receptor antagonists, primary screen, cell-based, CHO, Ga15 NFAT-bla reporter; 5-hydroxytryptamine receptor 1A (Homo sapiens), P08908; CHO 5-HT1a Ga15 NFAT-bla reporter, antagonist mode; inhibition, % at 10 µM; 62,000 tested, 0.68% active;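 active means inhibition above the mean of all tested compounds plus 3 SD, cut at about 43% in these data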;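 further: receptor stimulated by 5-CT agonist at 100 nM near EC80; beta-lactamase reporter measured by ratiometric fluorescence of a cleavable substrate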
Target sequence (P08908 whole entry, looked up): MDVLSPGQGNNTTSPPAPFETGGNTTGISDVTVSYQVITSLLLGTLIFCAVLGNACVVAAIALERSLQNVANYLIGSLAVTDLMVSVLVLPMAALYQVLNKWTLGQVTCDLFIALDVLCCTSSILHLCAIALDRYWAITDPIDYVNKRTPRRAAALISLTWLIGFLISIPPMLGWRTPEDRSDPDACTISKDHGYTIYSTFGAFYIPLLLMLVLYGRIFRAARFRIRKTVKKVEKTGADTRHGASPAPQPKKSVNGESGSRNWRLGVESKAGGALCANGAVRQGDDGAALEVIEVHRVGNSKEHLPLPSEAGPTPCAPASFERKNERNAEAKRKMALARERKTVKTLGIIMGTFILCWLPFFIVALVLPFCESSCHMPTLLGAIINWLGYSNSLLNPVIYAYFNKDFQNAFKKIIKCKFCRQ
S1P3 ag – human S1P3 receptor agonists, primary screen, cell-based, primary and confirmation, NFAT-BLA reporter; Sphingosine 1-phosphate receptor 3 (Homo sapiens), Q99500; S1P3 NFAT-BLA reporter cells, agonism, FRET ratio; relative to 1 µM S1P, basal subtracted; activation, % at 4.5 µM; 60,000 tested, 0.1% active;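 active means activation above the screen-wide mean plus 3 SD, cut at about 4.5% in these data, passing the limit was not always enough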
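Assay system: stable CHO line with human S1P3, Gα16, NFAT-BLA reporter; Detection: FRET β-lactamase substrate fluorescence, excitation 405 nm, 460/535 nm emission ratio, background-subtracted; Read-out: percent activation versus median 1 µM S1P response, basal-subtracted, per plate; Incubation: cells plated overnight, compound 4 h 37 °C, substrate 2 h RT.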
S1P1 ag pot – S1P1 agonists and agonism potentiators, primary screen, cell-based, primary and confirmation screens, CRE-bla reporter | Sphingosine 1-phosphate receptor 1 (Homo sapiens), P21453 | S1P1 CRE-bla cells, forskolin, beta-lactamase FRET, potentiator mode; S1P1 agonist co-added at EC20, 2 nM; 100% = saturating reference agonist, 0% = basal | activation, % at 9.5 µM | 56,000 tested, 0.57% active | AID 449, 2006;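 active means activation above a cutoff set at the mean activation of all tested compounds plus 3 SD, cut at about 54% in these data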;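 further: forskolin at 4 µM as EC80 and the EC20 agonist is SEW2871; 100% = SEW2871 at its EC100 plus forskolin at EC80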
5HT1E antag – 5-HT1E receptor antagonists, primary screen, cell-based, HTS | 5-hydroxytryptamine receptor 1E (Homo sapiens), P28566 | inhibition, % at 6 µM | CHO 5-HT1E Ga15 NFAT-bla reporter, FRET, antagonist | 65,000 tested, 0.99% active;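 active means inhibition above a set limit, the mean inhibition across every tested compound plus 3 SD, cut at about 29% in these data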;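 further: signal is the 460 over 535 nm emission ratio of beta-lactamase substrate; 0% = agonist plus DMSO wells and 100% = wells without agonist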
5HT1a ag – human 5-HT1a receptor agonists, primary screen, cell-based, CHO, Ga15 NFAT-bla reporter. 5-hydroxytryptamine receptor 1A (Homo sapiens), P08908. CHO 5-HT1a Ga15 NFAT-bla reporter, FRET ratio; 0% basal, 100% maximal reference agonist. activation, % at 10 µM. 65,000 tested, 0.56% active;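 active means activation above the screen-wide mean activation plus 3 SD, cut at about 19% in these data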;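 further: 0% = DMSO wells and 100% = 5-CT at EC100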
5HT1E ag – 5-HT1E receptor agonists, primary screen, cell-based, HTS | 5-hydroxytryptamine receptor 1E (Homo sapiens), P28566 | CHO 5-HT1E Ga15 NFAT-bla reporter, FRET; 0% DMSO wells, 100% control agonist wells | activation, % at 6 µM | 65,000 tested, 0.69% active | AID 574, 2007;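 active means activation above a set limit, the screen-wide mean activation plus 3 SD, cut at about 8.5% in these data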;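 further: 100% = positive control agonist at 1 µM giving full maximal response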
An asterisk follows results filed as active; nt = no result given. Shown are actives, neighbours in structure and some others; about 2.9% of the full set was active somewhere.

SMILES	5HT1a antag	S1P3 ag	S1P1 ag pot	5HT1E antag	5HT1a ag	5HT1E ag
CCOc1ccccc1CN(CCc1ccc2c(c1)OCO2)Cc1ccccn1	48*	-1	-16	2	1	-1
Cc1ccccc1N1CCN(Cc2cccc(C(=O)O)c2)CC1	8	-1	-6	4	0	22*
CC1CCN(CCCNC(=O)CN2CCN(Cc3ccc(Cl)cc3)C2=O)CC1	-2	-1	4	31*	-2	1
CSc1ccccc1N=CC1=C(O)CC(C)(C)CC1=O	74*	-2	26	72*	-4	-2
COC(=O)COC(=O)CC(CC(N)=O)c1ccccc1 (stereo unspecified)	-12	0	-24	-18	-2	0
N#CC1=C(N)Oc2n[nH]c(-c3ccccc3)c2C1c1cccc(OC(=O)N2CCOCC2)c1 (stereo unspecified)	9	-1	-21	14	0	11*
O=S(=O)(c1cccc(Cl)c1)N1CCCC1	1	nt	nt	3	2	131*
CCOCC(=O)N1CCc2ccccc21	6	0	-4	4	24*	0
CCOc1ccccc1C(=O)Nc1nnc(C(C)C)s1	9	0	-19	33*	-1	0
CCN(CC)c1ccc(NC(=O)c2cc(OC)cc(OC)c2)c(C)c1	52*	-1	nt	42*	-2	-1
COc1cccc(-c2nnc3n2N=C(c2cc(OC)ccc2OC)CS3)c1	12	nt	nt	44*	1	-1
CCOC(=O)N1CCC(NC(=O)CC(NS(=O)(=O)c2ccc(Cl)cc2)c2ccco2)CC1 (stereo unspecified)	-16	0	2	-3	29*	1
Cc1ccccc1-c1nnc(SCc2ccccc2F)o1	0	0	89*	5	4	0
CCCn1c2ccccc2c2nnc(SCC(=O)Nc3ncccn3)nc21	-6	1	-31	31*	9	0
CCOC(=O)CNC(=O)c1cn(CC)c(=O)c2cc(OC)c(OC)cc12	-4	nt	nt	13	-3	0
CN1CCN(C2=C(Cl)C(=O)N(C3CCCCC3)C2=O)CC1	12	-1	15	28	4	39*
COc1ccc(N2C(C)=CS/C2=C(/C#N)c2nnc(N3CCOCC3)n2-c2ccccc2)cc1	-4	-1	-1	4	-3	0
CCNc1nc(NC(C)C)nc(N(C#N)Cc2ccccc2)n1	-18	0	-12	20	2	1
O=C(CSc1nnc(CNc2ccccc2)o1)N1CCc2ccccc21	-8	0	8	-1	-1	0
Cc1ccc(-n2c(SCc3cn4ccsc4n3)nc3ccccc3c2=O)cc1	17	1	20	43*	3	0
COc1cc(NS(=O)(=O)c2ccc(C)cc2)c2ncccc2c1	67*	0	nt	67*	0	2
Nc1nc(CSc2n[nH]c(-c3ccccc3)n2)nc(Nc2ccccc2)n1	-11	-2	-12	30*	1	0
O=C(CCN1CCN(c2ccccc2F)CC1)c1ccc(Br)cc1	7	3	-2	3	1	34*
Cc1nn(-c2nc3ccccc3s2)c(C)c1Oc1ccccc1O	-12	0	6	-10	-4	0
CCn1c(SCC(=O)Nc2nccs2)nnc1-c1cc2cccc(OC)c2o1	-5	-1	4	5	1	11*
SMILES	5HT1a antag	S1P3 ag	S1P1 ag pot	5HT1E antag	5HT1a ag	5HT1E ag
O=C(NCCc1c[nH]c2ccccc12)c1ccc(-n2cnnn2)cc1	4	0	6	10	-4	-1
CN(C)CCOC(C)(c1ccccc1)c1ccccn1 (stereo unspecified)	nt	1	-6	-8	-2	0
O=C(CSc1nnnn1-c1ccccc1)Nc1nsc(-c2ccc(Cl)cc2)n1	50*	0	-19	-11	0	1
COc1ccc(OC)c(C2=Nn3c(nnc3-c3ccncc3)SC2)c1	-10	nt	nt	16	3	1
COc1ccccc1/C=C/CN1CC(C)OC(C)C1 (stereo unspecified)	8	-1	nt	-9	-1	2
COc1cccc(NC(=O)N2CCN(c3cccc(C)c3C)CC2)c1	0	-1	8	-1	-2	30*
CCOC(=O)c1ccc(NC(=O)C2CC2)cc1	28	-1	-16	2	0	1
CCOC(=O)NC(Nc1ccc(S(N)(=O)=O)cc1)(C(=O)OCC)C(F)(F)F (stereo unspecified)	14	-1	10	11	2	-1
CCOc1ccccc1C1CC(=O)Nc2cc3c(cc21)OCCO3 (stereo unspecified)	44*	0	-2	64*	-4	-1
O=C(Nc1cccnc1)C(Cc1ccccc1)n1cccc1 (stereo unspecified)	-6	1	-1	-4	-1	0
Cc1cc(NC(=O)c2cc3ncc(Br)cn3n2)no1	-8	-1	-2	-8	0	0
CCN1C(=O)c2cccc3c(NS(=O)(=O)c4ccc(NC(C)=O)cc4)ccc1c23	0	0	1	3	0	0
CCC(c1nnc(SCC(=O)NCCc2ccc(Cl)cc2Cl)o1)N(C)C (stereo unspecified)	6	0	12	-12	-1	1
O=C(O)CCCNS(=O)(=O)c1cccs1	7	-1	-3	11	20*	-1
CCOC(=O)c1[nH]c2c(c1C)C(=O)CC(c1ccc(OCC)c(OC)c1)C2 (stereo unspecified)	-1	nt	nt	-5	1	1
N=c1c(C(=O)NC2CCCCC2)cc2c(=O)n3ccccc3nc2n1CCN1CCOCC1	22	0	12	-11	1	0
Cc1cccc(NC(=O)CSc2ncnc3c2oc2ccccc23)c1	4	1	-36	12	1	1
Cc1ccc(S(=O)(=O)NC(=O)COc2ccccc2C(N)=O)cc1	0	0	nt	4	-4	0
